ChEMBL document CHEMBL5029184, “Colloidal Aggregators in Biochemical SARS-CoV-2 Repurposing Screens” (J Med Chem, 2021)
pIC50: −log10 of the molar value.

Key:
[1] = Inhibition of porcine heart malate dehydrogenase preincubated for 5 min followed by nicotinamide adenine dinucleotide addition and monitered for 90 sec by spectrophotometric method; type: tissue-based, Sus scrofa
Summary of the method: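 Porcine heart MDH was used at 2 nM final in 50 mM KPi pH 7 at room temperature. Compound was added from 100× DMSO stock (1% DMSO final) and incubated 5 min. Reactions were followed 90 s spectrophotometrically, with initial rates divided by the negative-control rate. Concentration–response used three replicates per concentration to give IC50 and Hill slope.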

Sus scrofa [2] = species: Sus scrofa; test: Inhibition of porcine heart malate dehydrogenase assessed as reduction in enzyme inhibition at 3 times IC50 preincubated for 5 min followed by nicotinamide adenine dinucleotide addition and monitered for 90 sec in presence of 0.01% Triton-X100 by spectrophotometric method relative to control; type: tissue-based; parameters: scale not given: the % may be the effect or the level left
Summary of the method: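 After a 5 min room-temperature incubation, the rate was read over 90 s and compared with the negative control. The value is the percent change in inhibition with detergent; triplicate.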

Sus scrofa [3] = species: Sus scrofa; test: Inhibition of porcine heart malate dehydrogenase assessed as critical aggregation concentration preincubated for 5 min followed by nicotinamide adenine dinucleotide addition and monitered for 90 sec by spectrophotometric method; type: tissue-based
[4] = target: T1, Angiotensin-converting enzyme 2 (Homo sapiens, UniProt Q9BYF1); test: Inhibition of recombinant human ACE2 using MCA-Tyr-Val-Ala-Asp-Ala-Pro-Lys(DNP)-OH as substrate preincubated for 15 mins followed by substrate addition and measured upto 15 mins by fluorescence assay
T1 sequence (Q9BYF1 whole entry, the tested form may be a part): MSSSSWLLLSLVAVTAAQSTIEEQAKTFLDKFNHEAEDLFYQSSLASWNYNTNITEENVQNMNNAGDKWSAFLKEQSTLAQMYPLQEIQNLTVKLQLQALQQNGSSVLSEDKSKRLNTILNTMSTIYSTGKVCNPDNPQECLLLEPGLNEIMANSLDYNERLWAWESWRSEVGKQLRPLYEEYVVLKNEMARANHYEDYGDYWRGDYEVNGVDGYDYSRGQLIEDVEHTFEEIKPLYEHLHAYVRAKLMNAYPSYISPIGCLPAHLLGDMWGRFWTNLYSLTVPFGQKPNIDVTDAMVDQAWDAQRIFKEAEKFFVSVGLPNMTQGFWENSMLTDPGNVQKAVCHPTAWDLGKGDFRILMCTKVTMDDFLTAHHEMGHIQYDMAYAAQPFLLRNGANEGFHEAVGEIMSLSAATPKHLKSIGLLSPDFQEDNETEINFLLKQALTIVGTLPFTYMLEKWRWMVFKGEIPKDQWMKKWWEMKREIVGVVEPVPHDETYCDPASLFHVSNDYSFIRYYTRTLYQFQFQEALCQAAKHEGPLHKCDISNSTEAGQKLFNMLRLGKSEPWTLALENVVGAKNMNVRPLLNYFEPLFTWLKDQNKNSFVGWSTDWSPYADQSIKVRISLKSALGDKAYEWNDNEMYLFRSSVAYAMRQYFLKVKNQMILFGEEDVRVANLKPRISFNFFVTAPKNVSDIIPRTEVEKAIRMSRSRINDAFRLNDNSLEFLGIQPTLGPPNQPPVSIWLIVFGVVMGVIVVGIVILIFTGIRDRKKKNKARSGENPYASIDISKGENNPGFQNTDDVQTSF

[5] = Inhibition of SARS CoV2 C-terminal His6-tagged 3CL protease (3264 to 3569 residues) expressed in Escherichia coli BL21 DE3 using rr-K(MCA)-ATLQAIAS-K(DNP)-COOH preincubated for 1 hr followed by substrate addition and measured after 1 hr in presence of 0.05% Tween-20; parameters: species or system Severe acute respiratory syndrome coronavirus 2
Summary of the method: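 Purified recombinant 3CL-Pro at 50 nM final with quenched fluorogenic peptide at 10 μM final (KM), in 20 mM Tris, 150 mM NaCl, 1 mM EDTA, 1 mM DTT, 0.05% Tween-20, pH 7.4. Drug and enzyme were preincubated 1 h at 37 °C, then substrate was added and fluorescence followed 1 h.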

[6] = Inhibition of SARS-Cov2 N-terminal full-length MBP-tagged 3CL protease expressed in Escherichia coli using DABCYL-KTSAVLQSGFRKME-EDANS as substrate preincubated for 30 mins followed by substrate addition and measured after 3 hrs by fluorescence assay; parameters: species or system Severe acute respiratory syndrome coronavirus 2
[7] = Inhibition of SARS-COV2 N-terminal MBP-tagged 3CL protease using DABCYL-KTSAVLQSGFRKME-EDANS as substrate measured upto 30 mins by FRET assay; parameters: species or system Severe acute respiratory syndrome coronavirus 2
[8] = target: T1, Angiotensin-converting enzyme 2; test: Inhibition of recombinant SARS-COV2 His-tagged S-RBD binding to recombinant human ACE2 expressed in HEK293T cells incubated for 0.5 hrs by alpha screen assay; type: cell-based
[9] = Inhibition of SARS-COV2 main protease; parameters: species or system Severe acute respiratory syndrome coronavirus 2

Row | SMILES | pIC50 [1] | Activity (Sus scrofa [2]) | CAC (Sus scrofa [3]) | pIC50 [4] | pIC50 [5] | pIC50 [6] | pIC50 [7] | pIC50 [8] | pIC50 [9]
1 | C[C@@H](NCCCc1cccc(C(F)(F)F)c1)c1cccc2ccccc12 | 4.13 | 81% | 53 µM | 4.55 | – | – | – | – | –
2 | COc1ccc(-c2ccc3cc(C(=O)O)ccc3c2)cc1C12CC3CC(CC(C3)C1)C2 | 4.85 | 77% | 9.2 µM | – | – | – | – | – | –
3 | O=C(O)c1cccc(CN2C(=O)/C(=C(\c3ccccc3)c3ccc(Cl)cc3)c3ccccc32)c1 | 4.62 | 22% | 49 µM | – | < 3.70 | 4.45 | – | – | –
4 | C/C(=C\c1ccc(C(=O)O)cc1)c1ccc2c(c1)C(C)(C)CCC2(C)C | 5.36 | 83% | 5.2 µM | – | < 3.70 | 4.45 | – | – | –
5 | O=C(O)c1ccc(N2C(=O)/C(=C\c3ccc(-c4ccc([N+](=O)[O-])cc4)o3)C=C2c2ccccc2)cc1 | 6.44 | 75% | 6.2 µM | – | 4.00 | – | 4.74 | – | –
6 | CC(C)=CC[C@@H](O)C1=CC(=O)c2c(O)ccc(O)c2C1=O | – | 92% | 7.7 µM | – | – | – | – | – | –
7 | Cc1c(-c2ccc(O)cc2)n(Cc2ccc(OCCN3CCCCCC3)cc2)c2ccc(O)cc12 | – | 70% | – | – | – | – | – | – | –
8 | O=C1c2c(O)cccc2Cc2cccc(O)c21 [ANTHRALIN] | 5.60 | 93% | 4.5 µM | – | – | – | – | – | –
9 | c1ccc(-c2ccc(C(c3ccccc3)n3ccnc3)cc2)cc1 (stereo unspecified) [BIFONAZOLE] | 4.77 | – | – | – | – | – | – | – | –
10 | CC(C)(C)[C@H]1CC[C@H](CC2=C(O)C(=O)c3ccccc3C2=O)CC1 [BUPARVAQUONE] | 5.09 | 90% | 32 µM | – | – | – | – | – | –
11 | Oc1c(I)cc(Cl)c2cccnc12 [CLIOQUINOL] | 5.37 | 57% | – | – | – | – | – | – | –
12 | COc1c2ccc(-c3ccccc3)oc-2cc(=O)c1C [DRACORHODIN] | 5.11 | 86% | 22 µM | – | – | – | – | – | –
13 | Cc1cc(O)c2c(c1)C(=O)c1cc(O)cc(O)c1C2=O [EMODIN] | 4.90 | – | 6 µM | – | – | – | – | – | –
14 | Cc1cc(-c2ccc(/N=N/c3ccc4c(S(=O)(=O)O)cc(S(=O)(=O)O)c(N)c4c3O)c(C)c2)ccc1/N=N/c1ccc2c(S(=O)(=O)O)cc(S(=O)(=O)O)c(N)c2c1O [EVANS BLUE] | 8.00 | 64% | – | – | – | – | – | – | –
15 | Cc1cc2c(C(C)C)c(O)c(O)c(C=O)c2c(O)c1-c1c(C)cc2c(C(C)C)c(O)c(O)c(C=O)c2c1O [GOSSYPOL] | 6.09 | 92% | 34 µM | – | < 3.70 | 4.40 | – | – | –
16 | O=C1C=C2CC3(O)COc4c(ccc(O)c4O)C3=C2C=C1O (stereo unspecified) [HEMATEIN] | 5.12 | 24% | 123 µM | – | < 3.70 | – | – | 5.00 | –
17 | Cc1cc(O)c2c(=O)c3c(O)cc(O)c4c5c(O)cc(O)c6c(=O)c7c(O)cc(C)c8c1c2c(c34)c(c78)c65 [HYPERICIN] | 6.82 | 83% | 0.3 µM | – | – | – | – | – | 4.71
18 | COC(=O)C1=C(C)NC(C)=C(C(=O)OC(C)(C)CN(C)CCC(c2ccccc2)c2ccccc2)C1c1cccc([N+](=O)[O-])c1 (stereo unspecified) [LERCANIDIPINE] | 5.66 | 95% | 4 µM | – | < 3.70 | – | – | – | –
19 | COC(=O)C1=C(C)NC(C)=C(C(=O)OCCN2CCN(C(c3ccccc3)c3ccccc3)CC2)C1c1cccc([N+](=O)[O-])c1 (stereo unspecified) [MANIDIPINE 6300] | 5.70 | 92% | 2.8 µM | – | < 4.00 | – | – | – | –
20 | O=c1c(O)c(-c2cc(O)c(O)c(O)c2)oc2cc(O)cc(O)c12 [MYRICETIN] | – | – | 7.4 µM | – | – | – | – | 5.00 | –
21 | Brc1c(Br)c(Br)c2[nH]nnc2c1Br [TETRABROMOBENZOTRIAZOLE] | 4.84 | 61% | – | – | – | – | 5.40 | – | –
22 | Cc1c(C)c2c(c(C)c1O)CCC(C)(CCCC(C)CCCC(C)CCCC(C)C)O2 (stereo not drawn) [alpha-TOCHOPHEROL] | 7.10 | 69% | 1.5 µM | – | – | – | – | – | –
